From ChEMBL document CHEMBL4038327, “Inhibitory Kappa B Kinase α (IKKα) Inhibitors That Recapitulate Their Selectivity in Cells against Isoform-Related Biomarkers” (J Med Chem, 2017) come the findings set out here.

For series [1], the target named is T1, Inhibitor of nuclear factor kappa-B kinase subunit beta (Homo sapiens, UniProt O14920).
T1 sequence (O14920 whole entry): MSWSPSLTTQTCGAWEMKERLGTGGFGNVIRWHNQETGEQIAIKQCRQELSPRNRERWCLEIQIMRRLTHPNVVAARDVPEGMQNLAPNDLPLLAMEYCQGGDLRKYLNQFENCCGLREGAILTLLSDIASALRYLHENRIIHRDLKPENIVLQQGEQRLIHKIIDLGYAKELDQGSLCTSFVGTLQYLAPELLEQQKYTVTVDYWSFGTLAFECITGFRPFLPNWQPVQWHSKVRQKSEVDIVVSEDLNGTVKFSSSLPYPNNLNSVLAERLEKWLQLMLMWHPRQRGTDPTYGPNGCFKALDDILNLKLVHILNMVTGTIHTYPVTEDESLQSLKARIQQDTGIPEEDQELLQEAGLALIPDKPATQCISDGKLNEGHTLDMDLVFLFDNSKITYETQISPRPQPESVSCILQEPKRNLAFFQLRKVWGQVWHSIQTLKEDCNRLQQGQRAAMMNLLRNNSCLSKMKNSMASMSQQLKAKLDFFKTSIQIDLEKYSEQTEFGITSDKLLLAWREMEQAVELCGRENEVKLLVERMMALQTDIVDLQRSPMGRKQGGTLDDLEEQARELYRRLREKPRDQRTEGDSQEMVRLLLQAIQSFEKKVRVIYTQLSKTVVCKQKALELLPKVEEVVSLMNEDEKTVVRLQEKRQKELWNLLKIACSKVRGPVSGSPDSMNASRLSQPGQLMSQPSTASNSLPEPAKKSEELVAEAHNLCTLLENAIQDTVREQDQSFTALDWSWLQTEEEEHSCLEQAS
In words: Inhibition of IKKbeta in human U2OS cells assessed as TNFalpha induced IkBalpha degradation at 100 uM preincubated for 1 hr followed by TNFalpha stimulation for 30 mins by Western blot analysis. The class given is cell-based. To be noted: 0.5 h. In short, it runs like this: (§1)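 U2OS cells were grown in McCoy's 5A medium at 37 °C under 5% CO2 and made quiescent by 24 h serum deprivation. They were then pretreated with compound before agonist stimulation in serum-free medium. Phospho-p100, IκBα levels and phospho-p65 (Ser536) were assessed by Western blot.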
In general terms: In western blotting, separated proteins are transferred to a membrane and probed.

In series [2] the target is T1, Inhibitor of nuclear factor kappa-B kinase subunit beta. In words: Inhibition of IKKbeta in human U2OS cells assessed as decrease in TNFalpha induced p65 phosphorylation at ser536 residues at 100 uM preincubated for 1 hr followed by TNFalpha stimulation for 30 mins by Western blot analysis. The class given is cell-based. To be noted: 0.5 h. An outline of the steps: as §1

The target in series [3] is T2, Inhibitor of nuclear factor kappa-B kinase subunit alpha (Mus musculus) (UniProt Q60680).
T2 sequence (whole entry): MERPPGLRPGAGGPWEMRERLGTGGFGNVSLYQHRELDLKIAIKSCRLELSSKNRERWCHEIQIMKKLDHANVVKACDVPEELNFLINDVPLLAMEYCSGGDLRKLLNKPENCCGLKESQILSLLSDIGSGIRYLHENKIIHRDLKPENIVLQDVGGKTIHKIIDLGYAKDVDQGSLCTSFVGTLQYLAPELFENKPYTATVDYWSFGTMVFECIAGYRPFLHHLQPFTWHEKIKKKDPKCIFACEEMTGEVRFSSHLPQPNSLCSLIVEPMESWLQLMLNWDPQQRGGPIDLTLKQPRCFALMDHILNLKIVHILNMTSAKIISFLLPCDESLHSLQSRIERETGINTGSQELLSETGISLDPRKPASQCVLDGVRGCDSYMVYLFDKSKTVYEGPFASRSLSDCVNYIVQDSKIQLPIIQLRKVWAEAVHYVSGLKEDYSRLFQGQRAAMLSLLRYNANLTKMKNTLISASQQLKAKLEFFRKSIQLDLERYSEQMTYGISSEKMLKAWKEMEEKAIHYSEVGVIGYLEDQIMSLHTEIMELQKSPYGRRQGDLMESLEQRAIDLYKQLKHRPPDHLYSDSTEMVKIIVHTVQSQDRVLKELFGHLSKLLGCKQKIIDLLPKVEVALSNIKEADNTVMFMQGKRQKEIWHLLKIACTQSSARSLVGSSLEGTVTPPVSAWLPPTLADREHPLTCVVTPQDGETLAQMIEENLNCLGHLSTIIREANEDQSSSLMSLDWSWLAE
In words: Inhibition of IKKalpha in IKKbeta knockout mouse embryonic fibroblast cells harboring Adv.NF-kB.luc assessed as IL-1beta induced NF-kB transcriptional activation at 100 uM pretreated for 1 hr followed by IL-1beta stimulation for 6 hrs by luciferase reporter gene assay relative to control. Set-up: scale not given: the % may be the effect or the level left. In short, it runs like this:
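IKKβ knockout MEFs infected with Adv.NF-kB.luc (up to 300 pfu/cell, 24 h, 10% DMEM), replated and serum-starved 24 h. Pretreated 1 h with compound, then IL-1β (10 ng/mL) for 6 h. Lysis buffer contained 0.2 mM luciferin, and luminescence was read as RLU. Results are expressed as % of IL-1β + DMSO stimulation.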
A general note: Reporter assays use an easily measured gene product as a stand-in for the process of interest.

Series [4] deals with T1, Inhibitor of nuclear factor kappa-B kinase subunit beta. In words: Inhibition of recombinant full length human IKKbeta expressed in baculovirus infected sf9 insect cells using biotinylated IkBalpha as substrate after 60 mins by DELFIA. In short, it runs like this:
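Recombinant IKKβ (37 nM) was incubated with biotinylated IκB-α (Ser32) peptide (0.375 μM) and 40 μM ATP in Tris-HCl pH 7.5 with MgCl2, EDTA, DTT and BSA for 60 min at 30 °C. The reaction was quenched with EDTA and captured on streptavidin. Detection used anti-phospho-IκBα (Ser32/36) mAb plus Eu-anti-mouse IgG, read by time-resolved fluorescence (340/615 nm). Apparent Ki was obtained via Cheng–Prusoff, n=3.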

The target in series [5] is T3, Inhibitor of nuclear factor kappa-B kinase subunit alpha (Homo sapiens) (UniProt O15111).
T3 sequence (whole entry): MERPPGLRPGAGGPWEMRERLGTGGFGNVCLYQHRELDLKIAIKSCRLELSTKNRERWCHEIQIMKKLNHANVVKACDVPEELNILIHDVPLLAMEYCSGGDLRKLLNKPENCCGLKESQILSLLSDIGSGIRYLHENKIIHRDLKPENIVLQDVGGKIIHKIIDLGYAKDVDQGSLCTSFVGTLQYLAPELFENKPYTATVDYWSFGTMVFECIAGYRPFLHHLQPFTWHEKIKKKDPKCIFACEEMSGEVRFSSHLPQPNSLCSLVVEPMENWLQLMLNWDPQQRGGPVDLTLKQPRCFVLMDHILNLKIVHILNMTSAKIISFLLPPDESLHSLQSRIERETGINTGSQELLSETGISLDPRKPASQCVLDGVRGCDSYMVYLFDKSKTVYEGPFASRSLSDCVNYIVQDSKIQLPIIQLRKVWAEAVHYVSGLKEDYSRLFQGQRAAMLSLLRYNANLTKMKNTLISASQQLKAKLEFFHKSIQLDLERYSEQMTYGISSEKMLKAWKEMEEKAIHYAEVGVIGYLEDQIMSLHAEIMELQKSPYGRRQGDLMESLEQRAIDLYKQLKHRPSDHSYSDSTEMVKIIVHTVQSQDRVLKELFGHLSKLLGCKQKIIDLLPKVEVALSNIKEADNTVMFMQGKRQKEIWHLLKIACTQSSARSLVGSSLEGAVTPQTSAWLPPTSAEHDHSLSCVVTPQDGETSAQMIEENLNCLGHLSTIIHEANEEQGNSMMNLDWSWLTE
In words: (§2) Inhibition of IKKalpha in human U2OS cells assessed as decrease in FCS induced p100 phosphorylation at ser866/870 residues preincubated for 1 hr followed by FCS stimulation for 4 hrs by Western blot analysis. Type of series: cell-based. In short, it runs like this:
as §1

For series [6], the target named is T4, Inhibitor of nuclear factor kappa-B kinase subunit alpha (Homo sapiens, UniProt O15111).
T4 sequence (O15111 whole entry): T3 sequence (whole entry)
Described as §2. Type of series: cell-based. In short, it runs like this:
as §1

Series [7] has as its target T4, Inhibitor of nuclear factor kappa-B kinase subunit alpha. In words: Inhibition of recombinant human N-terminal GST-tagged IKKalpha (1 to 745 residues) expressed in baculovirus expression system using biotinylated IkBalpha as substrate after 60 mins by DELFIA.

What is called Ki is a measure of affinity in units of concentration, obtained from inhibition or displacement. As a reminder, the IC50 is the concentration at which inhibition is half-maximal. On to `N#Cc1c[nH]c2nc(N)nc(-c3ccc(CO)cc3)c12`, for which the “inhibition (INH)” value in series [1] and in series [2] was “Not Active” in each case. For the same molecule, the Activity in series [3] was 18.8%. Besides, the inhibition constant Ki was found to be 2300 nM in series [4] and 650 nM in series [7]. In addition, the inhibition result in series [5] was “Dose-dependent effect”. In addition, the IC50 in series [6] was 13900 to 19100 nM.
